In the library only some 1.6% were active in any assay of this set; here they are far more common.
PAD4 FP inh: PAD4 (human) enzyme inhibition; Q9UM07; recombinant PAD4, RCA probe fluorescence polarization; inhibition, % at 6.36 µM; 330,000 compounds, 0.41% hits; AID 485272;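 active means percent inhibition above a cutoff equal to the mean of all tested compounds plus 3 SD, cut at about 15% in these data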;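 further: 0% = PAD4 with RCA probe and DMSO and 100% = probe without PAD4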
Target sequence (Q9UM07 whole entry, looked up): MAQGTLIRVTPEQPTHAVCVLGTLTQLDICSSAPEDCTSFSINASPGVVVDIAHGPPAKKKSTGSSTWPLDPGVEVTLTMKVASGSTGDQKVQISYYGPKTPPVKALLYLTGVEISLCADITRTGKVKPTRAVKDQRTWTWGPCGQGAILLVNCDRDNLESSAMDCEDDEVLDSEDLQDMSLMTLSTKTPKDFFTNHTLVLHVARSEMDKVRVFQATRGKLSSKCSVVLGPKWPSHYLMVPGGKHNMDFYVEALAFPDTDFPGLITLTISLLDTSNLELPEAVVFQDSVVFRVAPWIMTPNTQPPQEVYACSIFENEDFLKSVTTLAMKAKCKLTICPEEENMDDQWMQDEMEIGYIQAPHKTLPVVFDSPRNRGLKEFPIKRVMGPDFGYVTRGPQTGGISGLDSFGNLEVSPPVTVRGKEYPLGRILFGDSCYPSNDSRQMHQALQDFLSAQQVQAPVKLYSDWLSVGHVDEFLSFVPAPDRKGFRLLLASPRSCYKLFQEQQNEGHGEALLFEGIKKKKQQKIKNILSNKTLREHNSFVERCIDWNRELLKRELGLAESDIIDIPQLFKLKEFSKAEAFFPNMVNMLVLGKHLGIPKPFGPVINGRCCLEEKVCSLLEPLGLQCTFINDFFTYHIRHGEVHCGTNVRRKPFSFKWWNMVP
Apaf1 inhib: human Apaf-1 inhibition; reconstituted apoptosome caspase-3 activity, DEVD-Rh110 fluorescence; inhibition, % at 20 µM; 330,000 compounds, 0.71% hits; AID 489030; active means inhibition of at least 40% at 20 µM;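 further: plate controls were DMSO wells for no effect and DEVD-CHO caspase inhibitor wells for full effect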
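Assay system – apoptosome proteins · Medium – Hepes buffer, pH 7.5 · Also added – cytochrome c with DEVD-Rh110 · Timing – 30 min compound preincubation, 50 min activation, room temperature · Detection – Rh110 fluorescence, excitation 480 nm, emission 540 nm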
GSTO1 inh: GSTO1 inhibition, counter-screen for RBBP9 inhibitors; recombinant GSTO1, activity-based probe fluorescence polarization; inhibition, % at 5.96 µM; 300,000 compounds, 1.1% hits; AID 1974;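 active means inhibition above the campaign mean inhibition plus 3 SD, cut at about 35% in these data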;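 further: 0% = GSTO1-1 with DMSO and 100% = wells lacking GSTO1-1 enzyme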
SUMO HTRF inh: blocks human SUMOylation mediated by UBC9. P63279. HTRF SUMOylation assay, SAE1/SAE2 + UBC9, in vitro. inhibition, % at 35 µM. 290,000 compounds, 0.36% hits. AID 2006; in the data active means inhibition above about 50%, passing the limit was not always enough
JMJD2C inh: human JMJD2C demethylase inhibition. Q9H3R0. GST-JMJD2C(1-420) H3K9me3 demethylation, DELFIA europium. inhibition, % at 2.35 µM. 330,000 compounds, 0.069% hits. AID 2099;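 active means more than half of a compound's replicate wells show inhibition beyond 50%, single wells judged on their own value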;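 further: signal counts dimethyl H3K9 product captured on neutravidin plate; 0% = median of DMSO wells and 100% = 0.3 times that DMSO median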
TDP2 inh: TDP2 (human) inhibition, absorbance primary screen; recombinant TDP2, T5PNP hydrolysis, p-nitrophenol absorbance 415 nm; O95551; inhibition, % at 12.8 µM; 370,000 compounds, 0.34% hits;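 active means inhibition above the mean of all tested compounds plus 3 SD, set per campaign, cut at about 25% in these data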;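 further: 0% = DMSO with enzyme and 100% = buffer with substrate but no TDP2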
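System – recombinant human TDP2 · Amount – 120 nM TDP2 per well · Buffer or medium – Mg2+-containing Tris-HCl buffer, pH 7.5 · Reagent – T5PNP substrate, 5 mM · Dosing – 12.8 µM single point, 1% DMSO · Incubation – 2 h at 37 °C · Measured by – epi absorbance · Read-out basis – percent inhibition · Benchmarks – high control without enzyme, low control DMSO plus TDP2 · Repeats – singlicate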
Apaf-1 inh conf2: Apaf-1 inhibition, single-dose confirmed; inhibition, % at 20 µM; 1,800 compounds, 25% hits; reconstituted apoptosome, caspase-3 DEVD-Rh110 fluorescence; shares compounds with Apaf1 inhib;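 active means mean inhibition of at least 40% at 20 µM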;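 further: plate controls were DMSO wells for no effect and DEVD-CHO caspase inhibitor control wells for full effect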
Rh110 interf inh: counter-screen for Apaf-1 inhibitors: fluorescence interference. activation (fluorescence interference), % at 20 µM. Rh110 fluorescence interference, quenched caspase reaction. shares compounds with Apaf1 inhib. 1,800 tested, under 10 active;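 active means signal rise of 40% or more at 20 µM, treated as a fluorescence artifact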
Fluor interf inh: shows fluorescence interference in the Apaf-1 inhibitor assay format; fluorescence interference counterscreen, Apaf-1 assay format; 460 tested, under 10 active; IC50, µM; shares compounds with Apaf1 inhib; call rule not given here
Starred values were filed as active, the others as inactive; · = no result given.

SMILES	PAD4 FP inh	Apaf1 inhib	GSTO1 inh	SUMO HTRF inh	JMJD2C inh	TDP2 inh	Apaf-1 inh conf2	Rh110 interf inh	others
COc1ccccc1C(CNC(=O)c1cccc(S(=O)(=O)Nc2ccc(C)cc2)c1)N(C)C (stereo not drawn)	3	46*	3	0	-1	-5	28	7
CN(CC(=O)Nc1ccc(Cl)cc1)C(=O)c1sccc1-c1ccccc1	2	46*	·	·	-2	-6	34	6
Cn1cc(C2(c3c[nH]c4ccccc34)CCN(C(=O)OC(C)(C)C)CC2)c2ccccc21	·	·	·	·	·	0	·	·
CCCCCCCCCn1c2c(c(=N)c3c1CCC3)CCC2	0	50*	9	18	-9	·	18	10
C[C@H](CO)N1C[C@H](C)[C@@H](CN(C)CC2CCCCC2)Oc2c(NC(=O)CCC(F)(F)F)cccc2C1=O	-5	41*	·	·	-11	-1	18	17
Cc1ccccc1CN1CCCCC(NC(=O)c2ccc(N(C)C)cc2)C1=O (stereo not drawn)	·	·	·	·	·	1	·	·
CN(CC(=O)Nc1cccc(F)c1)C(=O)c1sc2ccccc2c1Cl	-3	57*	·	·	4	-2	36	4
CCOc1ccc(NC(=O)NC2CCCc3ccccc32)cc1 (stereo not drawn)	-1	15	6	14	-5	3	·	·
CCCN(CC(=O)Nc1ccccc1C)C(=O)c1sc2ccccc2c1Cl	0	61*	·	·	-1	8	44*	12	Fluor interf inh=>100
c1ccc2c(c1)ncc1cccn12	-2	-2	1	21	-3	12	·	·
O=C(/C=C/c1ccc(O)c(O)c1)OCCc1ccccc1	-2	-3	17	·	11	6	·	·
CSc1ccc(CN2CCC(N3CC(C)OC(C)C3)CC2)cc1 (stereo not drawn)	-3	-13	0	17	6	5	·	·
COc1ccc(C(=O)/C=C/C(=O)N(CC(=O)NC2CCCCC2)CC2CCCO2)c(O)c1 (stereo not drawn)	2	49*	0	-1	2	1	10	8
O=C(NC1CCCC1)C(c1ccc(Cl)cc1)N(Cc1ccc(F)cc1)C(=O)CCl (stereo not drawn)	1	4	13	-2	-1	·	·	·
COc1ccc(N=C2C(=Nc3ccc(OC)cc3)N(c3ccc(OC)cc3)C(=S)N2c2ccccc2)cc1	-2	75*	2	19	3	11	7	9
COC(=O)C1CN(Cc2cn(Cc3ccc(OC)cc3)nn2)CCS(=O)(=O)N1Cc1ccc(F)cc1 (stereo not drawn)	·	·	·	·	·	3	·	·
CC(=O)Nc1ccc2c(=O)n(-c3ccccc3)sc2c1	·	·	·	·	·	6	·	·
Cc1ccc(OCCOc2ccc(Cl)cc2Cl)c(Br)n1	·	·	·	·	·	3	·	·
CC(C)c1ccc(C(=O)Nc2cc(Cl)ccc2C(=O)O)cc1	·	·	·	·	·	-16	·	·
Cc1ccc(CNc2ccc(O)cc2)cc1	·	94*	·	33	18	21	11	7
O=C(Cn1c2ccccc2c(=O)c2ccccc21)Nc1ccccc1F	-7	3	-1	-1	3	-2	·	·
COc1cc(NCc2ccccc2)c2ncn(Cc3ccccc3)c2c1	-1	50*	·	·	-7	-7	28	4
O=C(CCNC(=O)c1ccc(Cl)cc1)NCCCN1CCOCC1	1	48*	·	·	0	-14	36	-3
COc1ccc(CNC(=O)C(c2ccncc2)N(C(=O)Cc2cccs2)c2ccccc2)cc1 (stereo not drawn)	·	·	·	5	·	-9	·	·
O=C1C=C(Nc2ccccc2)C(=O)c2ccccc21	-12	17	32	15	2	-6	·	·
SMILES	PAD4 FP inh	Apaf1 inhib	GSTO1 inh	SUMO HTRF inh	JMJD2C inh	TDP2 inh	Apaf-1 inh conf2	Rh110 interf inh	others
COc1ccc(NS(=O)(=O)c2cccc(C(=O)N3CCCCCCC3)c2)cc1	0	45*	·	·	·	-4	39	17
CC(CCC(=O)NN)C1CCC2C3CCC4CC(O)CCC4(C)C3CCC12C (stereo not drawn)	·	·	·	·	·	6	·	·
COC(=O)C[C@H]1CC[C@@H]2[C@@H](COc3ccc(NC(=O)c4ccno4)cc3C(=O)N2C)O1	·	·	·	·	·	1	·	·
CCC1C(=O)N=C(SCC(=O)Nc2nc3ccccc3s2)NC1=O (stereo not drawn)	-1	70*	0	13	-1	-9	2	9
COC(=O)c1ccc(C(=O)Nc2ccc(N)cc2N)cc1	-6	48*	8	30	1	-3	13	1
O[C@H](COc1cc(F)cc(F)c1)CN1CCC(C(O)(c2ccccc2)c2ccccc2)CC1	·	·	·	·	·	-7	·	·
O=C(OC12CCCN(C1)/C(=C/c1ccncc1)C2)c1cccc(F)c1 (stereo not drawn)	·	·	·	·	·	5	·	·
Cc1c(CCOC(=O)C2C3CC4CC(C3)CC2C4)sc[n+]1CC(=O)c1ccc(Br)cc1 (stereo not drawn)	-4	50*	3	25	-7	3	32	6
COc1ccc(-c2nc(-c3ccccc3)nc(N3CCN(C)CC3)c2C#N)cc1	5	41*	-1	-42	5	1	13	4
O=[N+]([O-])c1cccc2[nH]c(CNc3nc(N4CCOCC4)nc4c3ncn4-c3ccsc3)nc12	·	·	·	·	·	5	·	·
Cn1c(=O)c2[nH]c(=O)cnc2n(C)c1=S	1	56*	2	-3	39	4	9	2
C/C(=N\NC(=O)Cc1cc(=O)[nH][nH]1)c1cccc([N+](=O)[O-])c1	-5	51*	45*	9	6	2	11	-2
COc1ccc(NC(=O)CN(C)C(=O)C2CSC3(C)CCC(=O)N23)cc1 (stereo not drawn)	-3	43*	·	·	10	0	34	16
Fc1ccccc1-c1csc(=Nc2cccnc2)n1CC1CCCO1 (stereo not drawn)	1	9	4	-14	·	3	·	·
CN(C)CC(=O)N[C@@H]1C[C@@H]2O[C@@H](CO)CC[C@@H]2O[C@@H]1CCc1ccc(-c2ccc(F)cc2)cc1	·	·	·	·	·	4	·	·
CSc1ccc(CN(C)C(=O)c2cccc(S(=O)(=O)NCc3ccccc3)c2)cc1	-3	67*	2	-14	2	0	36	5
